Legend:
[1] = Two step assay, step one: terbium/DPA leakage from vesicles
[2] = Two step assay, step two: dithionite quenching of NBD lipids; details: 1 μM peptide, at least 8 h
[3] = Serial dilution leakage assay; details: independent of total P:L (0.05 to 0.001)
Outline: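 Terbium-loaded LUVs (100 nm extruded; 50 mM TbCl₃, 100 mM sodium citrate, 10 mM TES pH 7.2 inside), external Tb removed by gel filtration. Outside buffer is 300 mM NaCl, 10 mM TES pH 7.2 with 50 μM DPA. Test compound runs 0.078–1.25 μM at six fixed total P:L ratios in 96-well plates. Triton X-100 wells with matched lipid give 100% leakage. Repeated with BSA to block well adsorption.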

[4] = Incremental leakage assay

| Substance | terbium leakage ([1]; P:L=0.02 (1:50), only in PG-containing vesicles, 1 μM peptide, at least 8 h) | access to the vesicle interior at equilibrium ([2]; P:L = 0.005 (1:200)) | access to NBD lipids at equilibrium ([2]; P:L=0.02 (1:50), only in PG-containing vesicles) | lowest P:L ratio with measurable pore-forming activity ([1]; 1:10000 or 10 peptides per vesicle, supplemental Figure S1) | peptide concentration at which all leakage curves reach 100% leakage [3] [nM] | leakage in multiple lipid additions, PEG-lipid vesicles ([4]; vesicles containing 5 mol % PEG2000-headgroup conjugated lipids, supplemental Figure S5A) | lipid exchange between vesicles along with peptide ([4]; vesicles doped with fluorescent lipids, supplemental Figure S5B) |
| --- | --- | --- | --- | --- | --- | --- | --- |
| ALWKTMLKKLGTMALHAGKAALGAAADTISQGTQ [dermaseptin S1] | high leakage | no access to the vesicle interior at equilibrium | high access to NBD lipids | – | – | – | – |
| Ac-UPUAUAQUVUGLUPVUUQQF-OH [alamethicin] | – | – | – | ≤ 0.0001 | ≤ 500 | near complete leakage in multiple lipid additions | no lipid exchange between vesicles |
